Measured values published in ChEMBL document CHEMBL3425499, “Iridoid glycosides from Barleria lupulina” (J Nat Prod, 2015).
≈ marks a conversion by molar mass, not a printed value. Calls of active or inactive are those of the source. No cut-off for these calls is given here.

Experiments:
[1] = test system: NIH3T3; test: Cytotoxicity against mouse NIH/3T3 cells assessed as growth inhibition at 20 ug/ml after 72 hrs by CyQuant assay
[2] = test system: U-251; test: Cytotoxicity against Stat3-activated human U251MG cells assessed as growth inhibition at 20 ug/ml after 72 hrs by CyQuant assay; format: functional, cell-based
Procedure, shortened: (§1)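 Cells were seeded at 1000 per well and grown 24 h. They were then exposed to 20 μg/mL compound for 72 h. Viability was measured by the CyQuant assay following the kit instructions and expressed relative to DMSO-treated control cells.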

[3] = test system: MDA-MB-231; test: Cytotoxicity against Stat3-activated human MDA-MB-231 cells assessed as growth inhibition at 20 ug/ml after 72 hrs by CyQuant assay; format: functional, cell-based
Procedure, shortened: as §1

[4] = Antioxidant activity assessed as DPPH free radical scavenging activity measured as decoloration of a MeOH solution after 10 mins by spectrophotometry; format: physicochemical
Procedure, shortened: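 Compounds were dissolved in MeOH at various concentrations and mixed with a methanolic DPPH solution. Mixtures were held 10 min in the dark, then remaining DPPH was read as absorbance at 517 nm. Scavenging was calculated against a blank of DPPH plus solvent, taken as 100%.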

With `CC(=O)O[C@@]1(C)C[C@@H](O)[C@@H]2C(C(=O)O)=CO[C@@H](O[C@@H]3O[C@H](CO)[C@@H](O)[C@H](O)[C@H]3O)[C@@H]21` the inhibition [1] was “inactive”, the inhibition [2] was “inactive” and the inhibition [3] was “inactive”.
With `COC(=O)C1=CO[C@@H](O[C@@H]2O[C@H](CO)[C@@H](O)[C@H](O)[C@H]2O)[C@H]2[C@@H]1[C@H](OC(C)=O)C[C@]2(C)OC(C)=O` the inhibition [1] was “inactive”, the inhibition [2] was “inactive” and the inhibition [3] was “inactive”.
In the case of `COC(=O)C1=CO[C@@H](O[C@@H]2O[C@H](CO)[C@@H](O)[C@H](O)[C@H]2O)[C@@H]2[C@@](C)(OC(C)=O)CC[C@]12O`, the inhibition [1] is reported as “inactive”, the inhibition [2] is reported as “inactive” and the inhibition [3] is reported as “inactive”.
For `COC(=O)C1=CO[C@@H](O[C@@H]2O[C@H](CO)[C@@H](O)[C@H](O)[C@H]2O)[C@H]2[C@@H]1[C@H](O)C[C@]2(C)O` [SHANZHISIDE METHYL ESTER], the inhibition [1] was “inactive”, the IC50 [4] was 97.5 µg/mL (≈ 240 µM) and the inhibition [2] was “inactive”. The inhibition [3] was “inactive”.
For `COc1ccc(/C=C/C(=O)O[C@@H]2C[C@](C)(OC(C)=O)[C@H]3[C@H](O[C@@H]4O[C@H](CO)[C@@H](O)[C@H](O)[C@H]4O)OC=C(C(=O)O)[C@H]32)cc1`, the inhibition [1] was “inactive”, the inhibition [2] was “inactive” and the inhibition [3] was “inactive”.
In the case of `C[C@]1(O)C[C@@H](O)[C@@H]2C(C(=O)O)=CO[C@@H](O[C@@H]3O[C@H](COC=O)[C@@H](O)[C@H](O)[C@H]3O)[C@@H]21`, the inhibition [1] is reported as “inactive”, the inhibition [2] is reported as “inactive” and the inhibition [3] is reported as “inactive”.
For `COC(=O)C1=CO[C@@H](O[C@@H]2O[C@H](COC=O)[C@@H](O)[C@H](O)[C@H]2O)[C@H]2[C@@H]1[C@H](OC(C)=O)C[C@]2(C)OC(C)=O`, the inhibition [1] was “inactive”, the inhibition [2] was “inactive” and the inhibition [3] was “inactive”.
In the case of `COC(=O)C1=CO[C@@H](O[C@@H]2O[C@H](CO)[C@@H](O)[C@H](O)[C@H]2O)[C@H]2[C@@H]1[C@H](O)C[C@]2(C)OC(C)=O` [BARLERIN], the inhibition [1] is reported as “inactive”, the IC50 [4] is reported as 110.3 µg/mL (≈ 246 µM) and the inhibition [2] is reported as “inactive”. For the same molecule, the inhibition [3] was “inactive”.
Molecule `COC(=O)C1=CO[C@@H](O[C@@H]2O[C@H](CO)[C@@H](O)[C@H](O)[C@H]2O)[C@H]2[C@@H]1[C@H](OC(=O)/C=C/c1ccc(O)cc1)C[C@]2(C)OC(C)=O` has an IC50 [4] of 486.5 µg/mL (≈ 818 µM).
In the case of `O=C(O)c1cc(O)c(O)c(O)c1` [GALLIC ACID], the IC50 [4] is reported as 2.79 µg/mL (≈ 16.4 µM).
In the case of `C[C@]1(O)C[C@@H](O)[C@@H]2C(C(=O)O)=CO[C@@H](O[C@@H]3O[C@H](CO)[C@@H](O)[C@H](O)[C@H]3O)[C@@H]21` [SHANZHISIDE], the inhibition [1] is reported as “inactive”, the IC50 [4] is reported as 78.6 µg/mL (≈ 200 µM) and the inhibition [2] is reported as “inactive”. For the same molecule, the inhibition [3] was “inactive”.
In the case of `C[C@]1(O)CC[C@@H]2C(C(=O)O)=CO[C@@H](O[C@@H]3O[C@H](CO)[C@@H](O)[C@H](O)[C@H]3O)[C@@H]21`, the inhibition [1] is reported as “inactive”, the inhibition [2] is reported as “inactive” and the inhibition [3] is reported as “inactive”.
With `COc1ccc(/C=C\C(=O)O[C@@H]2C[C@](C)(OC(C)=O)[C@H]3[C@H](O[C@@H]4O[C@H](CO)[C@@H](O)[C@H](O)[C@H]4O)OC=C(C(=O)O)[C@H]32)cc1` the inhibition [1] was “inactive”, the inhibition [2] was “inactive” and the inhibition [3] was “inactive”.
For `COC(=O)C1=CO[C@@H](O[C@@H]2O[C@H](COC=O)[C@@H](O)[C@H](O)[C@H]2O)[C@H]2[C@@H]1[C@H](O)C[C@]2(C)OC(C)=O`, the inhibition [1] was “inactive”, the inhibition [2] was “inactive” and the inhibition [3] was “inactive”.
For `COC(=O)C1=CO[C@@H](O[C@@H]2O[C@H](CO)[C@@H](O)[C@H](O)[C@H]2O)[C@H]2[C@@H]1[C@H](OC(C)=O)C[C@]2(C)O`, the inhibition [1] was “inactive”, the IC50 [4] was 286.4 µg/mL (≈ 639 µM) and the inhibition [2] was “inactive”. For the same molecule, the inhibition [3] was “inactive”.
In the case of `O=C1O[C@H]([C@@H](O)CO)C(O)=C1O` [ASCORBIC ACID], the IC50 [4] is reported as 7.63 µg/mL (≈ 43.3 µM).
In the case of `O=c1c(O)c(-c2ccc(O)c(O)c2)oc2cc(O)cc(O)c12` [QUERCETIN], the IC50 [4] is reported as 9.52 µg/mL (≈ 31.5 µM).
For `C[C@]1(O)C[C@@H](OC=O)[C@@H]2C(C(=O)O)=CO[C@@H](O[C@@H]3O[C@H](CO)[C@@H](O)[C@H](O)[C@H]3O)[C@@H]21`, the inhibition [1] was “inactive”, the inhibition [2] was “inactive” and the inhibition [3] was “inactive”.
